FAK blocker – FAK (human) kinase inhibition. inhibition, %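 (tested at 7 µM)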. AID 727. Q05397. biochemical FAK kinase activity assay. hit rate 0.84% among 97,000;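 note: 0% = DMSO and 100% = reference compound high control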
F-actin modifier – alters cytoskeleton assembly in HUVEC cells; HUVEC TNFa F-actin phalloidin imaging, high content; inhibition, % at 2 µM; hit rate 0.18% among 91,000;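 active = inhibition above the batch mean plus 3 SD and confirmed as a hit by visual image inspection, cut at about 30% in these data, passing the limit was not always enough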
PLK1 inh – PLK1 (human) kinase inhibition; hit rate 0.53% among 97,000; inhibition, % at 10 µM; P53350; recombinant PLK1 kinase, TR-FRET peptide phosphorylation;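 active = inhibition of 50% or more in the single-concentration screen; inactive = inhibition below 50%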;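 note: 0% = DMSO max control and 100% = H-89 dihydrochloride min control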
Target sequence (P53350 whole entry, looked up): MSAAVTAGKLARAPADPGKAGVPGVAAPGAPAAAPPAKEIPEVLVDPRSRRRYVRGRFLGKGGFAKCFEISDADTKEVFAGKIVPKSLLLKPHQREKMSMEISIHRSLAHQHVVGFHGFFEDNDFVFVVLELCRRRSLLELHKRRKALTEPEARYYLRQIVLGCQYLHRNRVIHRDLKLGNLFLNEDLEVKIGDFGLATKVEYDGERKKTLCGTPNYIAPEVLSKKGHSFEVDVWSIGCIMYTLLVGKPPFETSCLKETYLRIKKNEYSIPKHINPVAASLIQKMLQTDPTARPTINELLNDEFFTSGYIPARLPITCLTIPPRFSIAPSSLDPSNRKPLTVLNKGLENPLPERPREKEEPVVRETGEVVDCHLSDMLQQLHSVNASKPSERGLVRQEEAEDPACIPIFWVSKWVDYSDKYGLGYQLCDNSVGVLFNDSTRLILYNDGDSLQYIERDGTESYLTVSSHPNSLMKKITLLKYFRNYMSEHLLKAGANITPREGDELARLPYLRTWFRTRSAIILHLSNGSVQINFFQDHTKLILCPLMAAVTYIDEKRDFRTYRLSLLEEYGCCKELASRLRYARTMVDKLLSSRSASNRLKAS
Plk1 PBD FP – blocks phosphopeptide binding to human Plk1 polo box domain; AID 693; Plk1 PBD phosphopeptide binding, fluorescence polarization; P53350; inhibition, %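 (tested at about 20 µM)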; hit rate 0.13% among 97,000; in the data active = inhibition above about 34%, passing the limit was not always enough
E-sel TNF inh – blocks E-selectin expression induced by TNF alpha | HUVEC TNFa-induced E-selectin immunofluorescence, high content | inhibition, % at 2 µM | hit rate 0.71% among 120,000 | AID 1246;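 active = inhibition above the batch mean plus 3 SD, and confirmed as a hit on visual image review, cut at about 43% in these data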;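 note: 0% = TNF-stimulated DMSO wells and 100% = unstimulated control wells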
HIV Rev-RRE inh – HIV Rev-RRE protein-RNA interaction inhibition. Rev peptide-RRE RNA binding, FRET. inhibition, % at 8 µM. hit rate 0.79% among 97,000;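 active = inhibition above the screen-wide mean plus 3 SD, cut at about 35% in these data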;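 note: 0% = median DMSO wells and 100% = median Neomycin B control wells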
Target sequence (P05866 whole entry, looked up): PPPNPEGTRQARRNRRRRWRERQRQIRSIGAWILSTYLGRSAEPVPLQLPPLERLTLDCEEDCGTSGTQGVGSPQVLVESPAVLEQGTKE
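Test system – labelled RRE RNA duplex and labelled Rev peptide · Signal – fluorescein-to-Cy5 FRET, 480 nm excitation · Evaluation – % inhibition of FRET ratio versus controls · Benchmarks – DMSO low control, neomycin B high control · Incubation – 5 min RNA-compound premix plus 15 min binding step, 25 °C · Medium – HEPES pH 7.5 salt buffer with EDTA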
FAK inh confirm – FAK (human) inhibition confirmed; shares compounds with FAK blocker; FAK kinase biochemical inhibition assay; inhibition, % at 7 µM; hit rate 28% among 750
Active calls of the source: *; nt = not tested or not shown; [ ] = dose if it differs, or a comment. Only some compounds are listed: those with a hit (about 2.2% of all), similar ones and a draw of the others. Cut-off read from the data, not from the text of the source, unless noted: active = inhibition above about 19%; inactive = the rest.

SMILES	FAK blocker	F-actin modifier	PLK1 inh	Plk1 PBD FP	E-sel TNF inh	HIV Rev-RRE inh	FAK inh confirm
CCOC(=O)Cc1csc(NC(=O)Cc2cccs2)n1	19.4*	-34.0	-7.1	-7.4	-16.7	1.7	3.0
CCOC(=O)N1CCN(C(=O)/C(=C/c2ccc(Br)cc2)NC(=O)c2ccc(OC)cc2)CC1	nt	nt	nt	nt	6.0	nt	nt
C/C(=N\NC(=O)c1[nH]c2c([N+](=O)[O-])cc(C)cc2c1-c1ccccc1)c1cccnc1	19.7*	13.8	-8.1	26.8	0.4	0.3	1.4
CCN(CC)c1ccc2cc(-c3nc4ccccc4[nH]3)c(=O)oc2c1	52.7*	47.6*	-311.0	-111.8	5.0	134.6*[fluorescence artefact?]	31.2*
CCCCn1c(NC(=O)c2ccccc2)c(C#N)c2nc3ccccc3nc21	41.7*	4.9	3.0	0.8	nt	49.9*	0.6
CC(=O)N1CCc2cc(S(=O)(=O)NCCC(=O)N3CCc4ccccc4C3)ccc21	2.4	3.3	-14.1	0.6	8.7	3.3	nt
CCc1nc(SCC(=O)c2ccc3c(c2)OCCO3)c2ccccc2n1	22.4*	55.1	-10.2	-20.9	14.9	7.7	8.0
CCOC(=O)Cc1csc(NC(=O)Cc2ccccc2)n1	nt	nt	nt	nt	1.0	nt	nt
COc1ccc(-n2c(NC(=O)c3ccc(Br)o3)c(C#N)c3nc4ccccc4nc32)cc1	1.3	12.5	-15.6	-38.4	19.8	32.9	nt
CCCCC(=O)Nc1sc2c(c1C(N)=O)CCC2	19.7*	-1.0	-8.2	13.2	-54.0	3.3	12.1
CCN(CC)c1ncnc2ccc(Br)cc12	45.4*	-5.4	-3.1	-12.7	13.2	2.7	17.6
O=C(NCc1ccco1)c1cccn2c(=O)c3cc4ccccc4cc3nc12	36.8*	7.4	0.3	0.1	5.4	56.7*	17.1
COCCNC(=O)c1cc2nc(-c3ccc(F)cc3)cc(C(F)(F)F)n2n1	nt	nt	nt	nt	-1.6	nt	nt
COc1ccc(-c2cn[nH]c2N)c(OC)c1	30.6*	-7.3	-3.1	-8.8	-0.8	4.6	1.2
O=C(CCCCCNc1nc(=S)[nH]c2ccccc12)NCCC1=CCCCC1	nt	nt	nt	nt	12.3	nt	nt
O=c1c2ccccc2nc2ccc(NCc3ccco3)nn12	23.4*	-5.6	-9.9	-18.2	-21.8	23.1	1.0
Cc1ccc(NC(=O)c2ccc(OC(=O)CCN3C(=O)c4ccccc4C3=O)cc2)cc1	19.5*	-9.3	-7.9	12.1	44.3*	7.3	11.2
COc1cccc(C(=O)Nc2cccc(-c3nnc(-c4ccco4)o3)c2)c1	-2.5	-9.6	-4.8	2.5	-8.9	11.4	nt
COc1cc(Cl)c(C)cc1NC(=O)CNC(C)c1ccccc1OC (stereo unspecified)	nt	nt	nt	nt	-11.3	nt	nt
CCOC(=O)c1ccc(NC(=O)CSc2nc(C)cc(=O)[nH]2)cc1	20.3*	-3.6	-2.8	8.6	nt	-3.4	4.8
O=C(c1ccc(Cl)c(S(=O)(=O)N2CCCCCC2)c1)N1CCN(c2ccccc2O)CC1	nt	nt	nt	nt	-7.2	nt	nt
CC(C)Cn1c(=O)c2ccccc2n2c(SCC(=O)N3c4ccccc4CC3C)nnc12 (stereo unspecified)	nt	nt	nt	nt	-9.8	nt	nt
O=C1CCCN1CCCNc1ncnc2c1[nH]c1ccc(Cl)cc12	28.7*	2.7	-8.4	-14.4	2.5	12.2	3.8
CC(C)[C@@H]1NC(=O)c2cc([N+](=O)[O-])cc(F)c2NCCC[C@@H](C(N)=O)NC(=O)[C@H](CO)NC1=O	nt	nt	nt	nt	3.1	nt	nt
Cc1ccc(CCNC(=O)C2CCCN(S(=O)(=O)c3c(C)noc3C)C2)cc1 (stereo unspecified)	-0.1	-11.1	-6.5	4.2	nt	8.2	nt
SMILES	FAK blocker	F-actin modifier	PLK1 inh	Plk1 PBD FP	E-sel TNF inh	HIV Rev-RRE inh	FAK inh confirm
c1cncc(-c2nc3ccccc3[nH]2)c1	27.7*	-5.6	0.7	-12.1	-22.1	5.9	3.1
Cc1ccccc1C1C(C#N)=C2N=C(N)c3c(sc4c3CCCCC4)N2C2=C1C(=O)CC(C)(C)C2 (stereo unspecified)	-1.2	5.3	-4.0	-17.1	-12.3	34.1	nt
CCOC(=O)CSc1nc(C(C)C)nc2ccccc12	37.3*	5.2	-4.8	-14.9	-10.1	7.1	23.6*
CC(C)(C)c1nc2ccccc2c2nnc(SCC(=O)Nc3nc4ccccc4s3)n12	23.1*	-39.7	3.1	17.0	-22.3	-3.6	5.9
CCOC(=O)CSc1nc(C2CC2)nc2ccccc12	67.5*	47.8	-2.6	-12.3	7.9	2.9	64.6*
O=C(N1CCOCC1)N1c2ccccc2Sc2ccccc21	40.3*	-11.3	-1.2	-22.2	8.3	-2.1	2.0
Cc1ccc2[nH]c3c(N4CCCCCC4)ncnc3c2c1	42.2*	-15.2	-7.1	4.6	nt	1.2	18.6
CCOc1ccc(C2=CS/C(=C(\C#N)c3nnc4n3CCCCC4)N2CC)cc1	3.0	-76.2	-11.9	-16.9	19.4	3.6	nt
CCCn1c(SCC(=O)OCC)nc(C(F)(F)F)cc1=O	nt	nt	nt	nt	-4.2	nt	nt
CCOc1cc(-c2cc(-c3ccc(N)cc3)nc(N)c2C#N)ccc1O	0.5	2.9	-2.1	33.6	6.2	8.4	nt
Cc1ccc(C)n1Cc1ccc(C(=O)O)cc1	78.3*	6.0	0.3	0.7	-15.5	-58.9	-4.3
COc1ccccc1CNC(=O)/C=C/c1ccc(S(=O)(=O)NCc2ccco2)cc1	nt	nt	nt	nt	18.0	nt	nt
CCc1ccc(C(=O)Nc2cc3c(cc2Cl)OCCCO3)cc1	0.9	-5.3	-9.0	-4.9	nt	6.8	nt
O=C1Nc2ccc(NS(=O)(=O)c3cccs3)c3cccc1c23	41.5*	-31.1	13.5	7.8	-7.0	1.2	19.4*
O=C(NCc1ccccc1)c1ccc2nc(-c3ccco3)c(-c3ccco3)nc2c1	45.5*	-20.6	18.4	-7.9	0.1	-20.7	4.3
CCN1CCN(CC(=O)Nc2cc(C)c(C)cc2[N+](=O)[O-])CC1	nt	nt	nt	nt	9.1	nt	nt
CCc1ccc(N(C(=O)Cn2nnc(-c3ccccc3)n2)C(C(=O)NC2CCCCC2)c2ccccn2)cc1 (stereo unspecified)	nt	nt	nt	nt	-5.1	nt	nt
O=C(NC(=S)N(Cc1ccccc1)c1ccccn1)C1CC1	nt	nt	nt	nt	-17.1	nt	nt
COc1ccc2c(c1)[nH]c1c(N3CCN(Cc4ccc5c(c4)OCO5)CC3)ncnc12	25.4*	8.7	14.9	-10.1	3.1	14.9	10.0
CCOC(=O)N1CCC(N2Cc3cccc(C(=O)NCc4ccc(OC)cc4)c3C2=O)CC1	nt	nt	nt	nt	5.5	nt	nt
Cc1ccc(Cn2c(=N)c(C(=O)NCc3ccco3)cc3c(=O)n4ccccc4nc32)cc1	39.9*	-16.3	3.7	-12.2	-7.3	26.6	4.3
CCC(=O)N/N=C(\C)CC(=O)Nc1ccc2c(c1)OCCO2	nt	nt	nt	nt	-8.6	nt	nt
CCN(CC)C(=O)CSc1nc2c(sc(=S)n2Cc2ccco2)c(=O)n1-c1ccccc1	19.6*	-12.1	7.4	8.2	16.0	7.0	3.8
COC(=O)c1sccc1NC(=S)N1CCN(c2cc(C)ccc2C)CC1	nt	nt	nt	nt	1.0	nt	nt
CCC(C)n1c(NC(=O)c2ccccc2)c(C#N)c2nc3ccccc3nc21 (stereo unspecified)	24.7*	-1.2	-12.2	-8.1	4.7	75.7*	-2.9
O=C1CC(c2ccco2)CC2=C1C=Nc1ccccc1N2 (stereo unspecified)	21.8*	-4.1	-2.0	-17.2	nt	3.9	0.0
CC(=O)N(C)c1ccc(NC(=O)c2ccccc2C(=O)O)cc1	16.7	8.8	-3.6	0.7	5.5	6.7	nt
Cc1ccc(OCC(=O)NNC(=O)c2cccnc2)cc1C	nt	nt	nt	nt	-6.8	nt	nt
CSc1ccccc1NC(=O)c1ccccc1N(Cc1ccccc1)S(C)(=O)=O	3.2	17.3	-1.4	-7.6	1.2	10.8	nt
